ChEMBL document CHEMBL3865784 (Eur J Med Chem, 2016)
The source made the active and inactive calls. No cut-off for these calls is given here.

What was measured:
[1] = Cytotoxicity against NQO1-deficient human HL60 cells assessed as reduction in cell viability after 72 hrs by MTT assay; assay type: functional, cell-based; conditions: HL-60, 72 h
In short: (§1)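 Cancer lines from NCI, grown in RPMI 1640 with 10% FBS, 2 mM L-glutamine, penicillin/streptomycin, 37 °C, 5% CO2; seeded 0.1 × 10^6 cells/well (HL-60) or 0.7 × 10^5 cells/well (solid tumours). Compounds in DMSO, final 0.1% v/v; DMSO vehicle as negative control.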

[2] = Cytotoxicity against human PC3 cells overexpressing NQO1 assessed as reduction in cell viability after 72 hrs by MTT assay; assay type: functional, cell-based; conditions: PC-3, 72 h
[3] = Cytotoxicity against human SF295 cells overexpressing NQO1 assessed as reduction in cell viability after 72 hrs by MTT assay; assay type: functional, cell-based; conditions: SF-295, 72 h
[4] = Cytotoxicity against human MDA-MB-435 cells overexpressing NQO1 assessed as reduction in cell viability after 72 hrs by MTT assay; assay type: functional, cell-based; conditions: MDA-MB-435, 72 h; in short: as §1
[5] = Cytotoxicity against human OVCAR8 cells overexpressing NQO1 assessed as reduction in cell viability after 72 hrs by MTT assay; assay type: functional, cell-based; conditions: OVCAR-8, 72 h; in short: as §1
[6] = Cytotoxicity against NQO1-deficient human PBMC assessed as reduction in cell viability after 72 hrs by MTT assay; assay type: toxicity, cell-based; conditions: for IC50: pbmc
[7] = Cytotoxicity against NQO1-deficient chinese hamster V79 cells assessed as reduction in cell viability after 72 hrs by MTT assay; assay type: toxicity, cell-based, Cricetulus griseus; conditions: for IC50: v79
[8] = organism: Mus musculus; experiment: (§2) Cytotoxicity against NQO1-deficient mouse L929 cells assessed as reduction in cell viability after 72 hrs by MTT assay; assay type: toxicity, cell-based; conditions: l929
[9] = tested on: PC-3; experiment: Induction of apoptosis in human PC3 cells assessed as externalization of phosphatidylserine on cell surface by measuring early apoptotic cells at 5 uM after 6 hrs by Annexin-V/FITC/PI staining by flow cytometry (reference value: 0.93 +/- 0.05%); assay type: functional
[10] = tested on: PC-3; experiment: Induction of apoptosis in human PC3 cells assessed as externalization of phosphatidylserine on cell surface by measuring early apoptotic cells at 5 uM pretreated with NAC measured after 6 hrs by Annexin-V/FITC/PI staining by flow cytometry (reference value: 0.93 +/- 0.05%); assay type: functional
[11] = tested on: PC-3; experiment: Induction of apoptosis in human PC3 cells assessed as externalization of phosphatidylserine on cell surface by measuring late apoptotic cells at 5 uM pretreated with NAC measured after 6 hrs by Annexin-V/FITC/PI staining by flow cytometry (reference value: 0%); assay type: functional
[12] = tested on: PC-3; experiment: Induction of apoptosis in human PC3 cells assessed as externalization of phosphatidylserine on cell surface by measuring early apoptotic cells at 5 uM cotreated with NQO1 inhibitor dicoumarol measured after 6 hrs by Annexin-V/FITC/PI staining by flow cytometry (reference value: 0.93 +/- 0.05%); assay type: functional; set-up: scale not given: the % may be the effect or the level left
[13] = tested on: PC-3; experiment: Induction of apoptosis in human PC3 cells assessed as externalization of phosphatidylserine on cell surface by measuring late apoptotic cells at 5 uM cotreated with NQO1 inhibitor dicoumarol measured after 6 hrs by Annexin-V/FITC/PI staining by flow cytometry (reference value: 0%); assay type: functional; set-up: scale not given: the % may be the effect or the level left
[14] = Cytotoxicity against human HCT116 cells expressing NQO1 assessed as reduction in cell viability after 72 hrs by MTT assay; assay type: functional, cell-based; conditions: HCT-116, 72 h; in short: as §1
[15] = tested on: HL-60; experiment: Selectivity index, ratio of IC50 for NQO1-deficient human PBMC to IC50 for NQO1-deficient human HL60 cells
In short: (§3)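 Selectivity index is IC50 in the normal cells divided by IC50 in the cancer line. Normal cells: V79 and L929 in DMEM, PBMC in RPMI with phytohaemagglutinin. Cancer lines in RPMI with 10% FBS, seeded at 0.1 × 10^6 (HL-60) or 0.7 × 10^5 cells/well (solid tumors). Absorbance 550 nm; nonlinear regression.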

[16] = tested on: HL-60; experiment: Selectivity index, ratio of IC50 for NQO1-deficient chinese hamster V79 cells to IC50 for NQO1-deficient human HL60 cells; assay type: functional; in short: as §3
[17] = tested on: L929; experiment: Selectivity index, ratio of IC50 for NQO1-deficient mouse L929 cells to IC50 for NQO1-deficient human HL60 cells; assay type: functional; in short: as §3
[18] = tested on: HCT-116; experiment: Selectivity index, ratio of IC50 for NQO1-deficient human PBMC to IC50 for human HCT116 cells expressing NQO1
In short: as §3, with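 “line. All IC50s come from 72 h MTT assays.” for “line.”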

[19] = tested on: HCT-116; experiment: Selectivity index, ratio of IC50 for NQO1-deficient chinese hamster V79 cells to IC50 for human HCT116 cells expressing NQO1
In short: as §3, with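 “line. All IC50s come from 72 h MTT assays.” for “line.”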

[20] = tested on: HCT-116; experiment: Selectivity index, ratio of IC50 for NQO1-deficient mouse L929 cells to IC50 for human HCT116 cells expressing NQO1
In short: as §3, with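 “line. All IC50s come from 72 h MTT assays.” for “line.”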

[21] = tested on: PC-3; experiment: Selectivity index, ratio of IC50 for NQO1-deficient human PBMC to IC50 for human PC3 cells overexpressing NQO1; in short: as §3
[22] = tested on: V79; experiment: Selectivity index, ratio of IC50 for NQO1-deficient chinese hamster V79 cells to IC50 for human PC3 cells overexpressing NQO1; in short: as §3
[23] = tested on: L929; experiment: Selectivity index, ratio of IC50 for NQO1-deficient mouse L929 cells to IC50 for human PC3 cells overexpressing NQO1; in short: as §3
[24] = tested on: L929; experiment: Selectivity index, ratio of IC50 for NQO1-deficient mouse L929 cells to IC50 for human SF295 cells overexpressing NQO1; in short: as §3
[25] = Selectivity index, ratio of IC50 for NQO1-deficient human PBMC to IC50 for human MDA-MB-435 cells overexpressing NQO1; in short: as §3
[26] = tested on: V79; experiment: Selectivity index, ratio of IC50 for NQO1-deficient chinese hamster V79 cells to IC50 for human MDA-MB-435 cells overexpressing NQO1; in short: as §3
[27] = tested on: L929; experiment: Selectivity index, ratio of IC50 for NQO1-deficient mouse L929 cells to IC50 for human MDA-MB-435 cells overexpressing NQO1; in short: as §3
[28] = tested on: OVCAR-8; experiment: Selectivity index, ratio of IC50 for NQO1-deficient human PBMC to IC50 for human OVCAR8 cells overexpressing NQO1
In short: as §3, with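 “line. All IC50s come from 72 h MTT assays.” for “line.”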

[29] = tested on: OVCAR-8; experiment: Selectivity index, ratio of IC50 for NQO1-deficient chinese hamster V79 cells to IC50 for human OVCAR8 cells overexpressing NQO1
In short: as §3, with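 “line. All IC50s come from 72 h MTT assays.” for “line.”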

[30] = tested on: L929; experiment: Selectivity index, ratio of IC50 for NQO1-deficient mouse L929 cells to IC50 for human OVCAR8 cells overexpressing NQO1; in short: as §3
[31] = target: NAD(P)H dehydrogenase [quinone] 1 (Homo sapiens) (UniProt P15559); experiment: Activation of NQO1 in human PC3 cells assessed as induction of ROS generation at 5 uM after 1 hr by H2DCFDA probe based flow cytometric analysis; assay type: cell-based; conditions: PC-3
[32] = tested on: PC-3; experiment: Induction of apoptosis in human PC3 cells assessed as externalization of phosphatidylserine on cell surface by measuring late apoptotic cells at 5 uM after 6 hrs by Annexin-V/FITC/PI staining by flow cytometry (reference value: 0%); assay type: functional
[33] = tested on: SF-295; experiment: Selectivity index, ratio of IC50 for NQO1-deficient human PBMC to IC50 for human SF295 cells overexpressing NQO1; in short: as §3
[34] = tested on: SF-295; experiment: Selectivity index, ratio of IC50 for NQO1-deficient chinese hamster V79 cells to IC50 for human SF295 cells overexpressing NQO1; in short: as §3
[35] = as §2; assay type: toxicity, cell-based; conditions: mouse, NQO1-deficient L929 cells

NAD(P)H dehydrogenase [quinone] 1 (Homo sapiens), sequence (P15559 whole entry): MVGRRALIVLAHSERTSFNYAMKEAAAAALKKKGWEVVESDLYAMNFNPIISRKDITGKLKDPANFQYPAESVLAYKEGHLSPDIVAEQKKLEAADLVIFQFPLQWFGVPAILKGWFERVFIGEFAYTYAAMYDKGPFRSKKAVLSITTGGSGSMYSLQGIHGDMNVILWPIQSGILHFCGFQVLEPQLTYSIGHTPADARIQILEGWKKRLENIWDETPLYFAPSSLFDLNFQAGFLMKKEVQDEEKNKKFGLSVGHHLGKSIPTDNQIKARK

Row | SMILES | IC50 [1] | IC50 [2] | IC50 [3] | IC50 [4] | IC50 [5] | IC50 [6] | IC50 [7] | IC50 [8] | Activity [9] | Activity [10] | Activity [11] | Activity [12] | Activity [13] | IC50 [14] | Ratio IC50 [15] | Ratio IC50 [16] | Ratio IC50 [17] | Ratio IC50 [18] | Ratio IC50 [19] | Activity [32] | further results
1 | CC1(C)OC2=C(C(=O)C(=O)c3ccccc32)C1n1cc(C[Se]c2ccccc2)nn1 (configuration not stated) | 1290 nM | 2430 nM | 1310 nM | 1060 nM | 2260 nM | 1760 nM | 2650 nM | 2300 nM | 15.07% | 1.12% | 0% | 1.26% | 0% | – | – | – | – | – | – | – | –
2 | CC1(C)OC2=C(C(=O)C(=O)c3ccccc32)C1Nc1cccc(-c2cn(C[Se]c3ccccc3)nn2)c1 (configuration not stated) | 70 nM | 380 nM | 340 nM | 230 nM | 200 nM | 1390 nM | 1130 nM | 940 nM | 16.61% | 0.89% | 0% | 0.91% | 0% | 140 nM | 19.8 | 16.1 | 13.4 | 9.9 | 8 | 3.27% | Ratio IC50 [20]: 6.7; Ratio IC50 [21]: 3.6; Ratio IC50 [22]: 2.9; Ratio IC50 [23]: 2.4; Ratio IC50 [24]: 2.7; Ratio IC50 [25]: 6; Ratio IC50 [26]: 4.9; Ratio IC50 [27]: 4; Ratio IC50 [28]: 6.9; Ratio IC50 [29]: 5.6; Ratio IC50 [30]: 4.7; Activity [31]: Active
3 | [N-]=[N+]=NCC1CC2=C(O1)C(=O)c1ccccc1C2=O (configuration not stated) | 310 nM | 390 nM | 350 nM | 200 nM | 350 nM | 3210 nM | 2470 nM | 2150 nM | – | – | – | – | – | 240 nM | 10.3 | 7.9 | 6.9 | 13.3 | 10.2 | – | Ratio IC50 [20]: 8.9; Ratio IC50 [21]: 8.2; Ratio IC50 [22]: 6.3; Ratio IC50 [23]: 5.5; Ratio IC50 [33]: 9.1; Ratio IC50 [34]: 7; Ratio IC50 [24]: 6.1; Ratio IC50 [25]: 16; Ratio IC50 [26]: 12.3; Ratio IC50 [27]: 10.7; Ratio IC50 [28]: 9.1; Ratio IC50 [29]: 7; Ratio IC50 [30]: 6.1
4 | CC(=O)N[C@@H](CS)C(=O)O [ACETYLCYSTEINE] | – | – | – | – | – | – | – | – | 0.87% | – | – | – | – | – | – | – | – | – | – | 0% | –
5 | O=c1oc2ccccc2c(O)c1Cc1c(O)c2ccccc2oc1=O [DICUMAROL] | – | – | – | – | – | – | – | – | 0.95% | – | – | – | – | – | – | – | – | – | – | 0% | –
6 | COc1cccc2c1C(=O)c1c(O)c3c(c(O)c1C2=O)C[C@@](O)(C(=O)CO)C[C@@H]3O[C@H]1C[C@H](N)[C@H](O)[C@H](C)O1 [DOXORUBICIN] | – | – | – | 960 nM | 410 nM | – | – | – | – | – | – | – | – | 150 nM | – | – | – | – | – | – | IC50 at 72 h ([6]; human): 550 nM; IC50 at 72 h ([7]; Chinese hamster, NQO1-deficient V79 cells): 280 nM; IC50 at 72 h [35]: 230 nM
